“And” between values parts separate entries of the source, which are not always exact repeats. Equal values may be shown once.
System: U2OS
Assay: Multiplex assay against U2OS
Format: toxicity, cell-based
Details: human
Summary of the method: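 Compound was added to live cells that had been stained at seeding with Hoechst33342, BioTracker Green Microtubule Cytoskeleton Dye, MitoTracker Red and Annexin V Alexa Fluor 680, and imaging followed on a CQ1 microscope at 37°C and 5% CO2. CellPathfinder machine-learning gating divided cells into Hoechst high-intensity objects or normal cells, normal cells into healthy, pyknosed or fragmented nuclei, and pyknosed cells into mitotic or apoptotic. Tubulin, mitochondrial-mass and membrane-permeability phenotypes are per cents of healthy-nucleus cells.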

[1] = 12 h, 1 µM, compound concentration 1 uM, replicate 1
[2] = 12 h, 1 µM, compound concentration 1 uM, replicate 2
[3] = 12 h, 10 µM, compound concentration 10 uM, replicate 1
[4] = 12 h, 10 µM, compound concentration 10 uM, replicate 2
[5] = 24 h, 1 µM, compound concentration 1 uM, replicate 1
[6] = 24 h, 1 µM, compound concentration 1 uM, replicate 2
[7] = 24 h, 10 µM, compound concentration 10 uM, replicate 1
[8] = 24 h, 10 µM, compound concentration 10 uM, replicate 2
[9] = 48 h, 1 µM, compound concentration 1 uM, replicate 1
[10] = 48 h, 1 µM, compound concentration 1 uM, replicate 2
[11] = 48 h, 10 µM, compound concentration 10 uM, replicate 1
[12] = 48 h, 10 µM, compound concentration 10 uM, replicate 2

COc1cc(-n2cnc3cc(-c4ccc(Cl)cc4)sc3c2=O)ccc1OCCN1CCCC1
Population Apoptotic (%) [1]: 45% | Population Fragmented Nuclei (%) [1]: 12% | Population Healthy Nuclei (%) [1]: 70% | Population Hoechst High Intensity Objects (%) [1]: 9% | Population Membrane Permeable-Phenotype (%) [1]: 9% | Population Mitochondria Different-Phenotype (%) [1]: 63% | Population Mitotic Cells (%) [1]: 54% | Population Normal (%) [1]: 90% | Population Pyknosed Nuclei (%) [1]: 16% | Population Tubulin-Different-Phenotype (%) [1]: 65% | Total Cell Count [1]: 157 | Population Apoptotic (%) [2]: 71% | Population Fragmented Nuclei (%) [2]: 11% | Population Healthy Nuclei (%) [2]: 77% | Population Hoechst High Intensity Objects (%) [2]: 16% | Population Membrane Permeable-Phenotype (%) [2]: 10% | Population Mitochondria Different-Phenotype (%) [2]: 44% | Population Mitotic Cells (%) [2]: 28% | Population Normal (%) [2]: 84% | Population Pyknosed Nuclei (%) [2]: 11% | Population Tubulin-Different-Phenotype (%) [2]: 34% | Total Cell Count [2]: 78 | Population Apoptotic (%) [3]: 72% | Population Fragmented Nuclei (%) [3]: 32% | Population Healthy Nuclei (%) [3]: 13% | Population Hoechst High Intensity Objects (%) [3]: 10% | Population Membrane Permeable-Phenotype (%) [3]: 61% | Population Mitochondria Different-Phenotype (%) [3]: 100% | Population Mitotic Cells (%) [3]: 27% | Population Normal (%) [3]: 90% | Population Pyknosed Nuclei (%) [3]: 54% | Population Tubulin-Different-Phenotype (%) [3]: 100% | Total Cell Count [3]: 144 | Population Apoptotic (%) [4]: 26% | Population Fragmented Nuclei (%) [4]: 22% | Population Healthy Nuclei (%) [4]: 57% | Population Hoechst High Intensity Objects (%) [4]: 8% | Population Membrane Permeable-Phenotype (%) [4]: 34% | Population Mitochondria Different-Phenotype (%) [4]: 93% | Population Mitotic Cells (%) [4]: 73% | Population Normal (%) [4]: 91% | Population Pyknosed Nuclei (%) [4]: 19% | Population Tubulin-Different-Phenotype (%) [4]: 97% | Total Cell Count [4]: 75 | Population Apoptotic (%) [5]: 56% | Population Fragmented Nuclei (%) [5]: 6% | Population Healthy Nuclei (%) [5]: 76% | Population Hoechst High Intensity Objects (%) [5]: 6% | Population Membrane Permeable-Phenotype (%) [5]: 8% | Population Mitochondria Different-Phenotype (%) [5]: 45% | Population Mitotic Cells (%) [5]: 43% | Population Normal (%) [5]: 93% | Population Pyknosed Nuclei (%) [5]: 16% | Population Tubulin-Different-Phenotype (%) [5]: 42% | Total Cell Count [5]: 175 | Population Apoptotic (%) [6]: 62% | Population Fragmented Nuclei (%) [6]: 16% | Population Healthy Nuclei (%) [6]: 71% | Population Hoechst High Intensity Objects (%) [6]: 10% | Population Membrane Permeable-Phenotype (%) [6]: 6% | Population Mitochondria Different-Phenotype (%) [6]: 25% | Population Mitotic Cells (%) [6]: 37% | Population Normal (%) [6]: 89% | Population Pyknosed Nuclei (%) [6]: 12% | Population Tubulin-Different-Phenotype (%) [6]: 21% | Total Cell Count [6]: 83 | Population Apoptotic (%) [7]: 95% | Population Fragmented Nuclei (%) [7]: 48% | Population Healthy Nuclei (%) [7]: 3% | Population Hoechst High Intensity Objects (%) [7]: 11% | Population Membrane Permeable-Phenotype (%) [7]: 100% | Population Mitochondria Different-Phenotype (%) [7]: 100% | Population Mitotic Cells (%) [7]: 4% | Population Normal (%) [7]: 88% | Population Pyknosed Nuclei (%) [7]: 47% | Population Tubulin-Different-Phenotype (%) [7]: 100% | Total Cell Count [7]: 147 | Population Apoptotic (%) [8]: 47% | Population Fragmented Nuclei (%) [8]: 24% | Population Healthy Nuclei (%) [8]: 52% | Population Hoechst High Intensity Objects (%) [8]: 14% | Population Membrane Permeable-Phenotype (%) [8]: 42% | Population Mitochondria Different-Phenotype (%) [8]: 89% | Population Mitotic Cells (%) [8]: 52% | Population Normal (%) [8]: 85% | Population Pyknosed Nuclei (%) [8]: 23% | Population Tubulin-Different-Phenotype (%) [8]: 81% | Total Cell Count [8]: 74 | Population Apoptotic (%) [9]: 59% | Population Fragmented Nuclei (%) [9]: 10% | Population Hoechst High Intensity Objects (%) [9]: 3% | Population Membrane Permeable-Phenotype (%) [9]: 7% | Population Mitochondria Different-Phenotype (%) [9]: 28% | Population Mitotic Cells (%) [9]: 40% | Population Normal (%) [9]: 96% | Population Pyknosed Nuclei (%) [9]: 14% | Population Tubulin-Different-Phenotype (%) [9]: 31% | Total Cell Count [9]: 187 | Population Apoptotic (%) [10]: 63% | Population Fragmented Nuclei (%) [10]: 12% | Population Healthy Nuclei (%) [10]: 74% | Population Hoechst High Intensity Objects (%) [10]: 5% | Population Membrane Permeable-Phenotype (%) [10]: 21% | Population Mitochondria Different-Phenotype (%) [10]: 31% | Population Mitotic Cells (%) [10]: 36% | Population Normal (%) [10]: 94% | Population Pyknosed Nuclei (%) [10]: 13% | Population Tubulin-Different-Phenotype (%) [10]: 19% | Total Cell Count [10]: 79 | Population Apoptotic (%) [11]: 97% | Population Fragmented Nuclei (%) [11]: 33% | Population Healthy Nuclei (%) [11]: 7% | Population Hoechst High Intensity Objects (%) [11]: 20% | Population Membrane Permeable-Phenotype (%) [11]: 88% | Population Mitochondria Different-Phenotype (%) [11]: 100% | Population Mitotic Cells (%) [11]: 2% | Population Normal (%) [11]: 79% | Population Pyknosed Nuclei (%) [11]: 59% | Population Tubulin-Different-Phenotype (%) [11]: 100% | Total Cell Count [11]: 189 | Population Apoptotic (%) [12]: 53% | Population Fragmented Nuclei (%) [12]: 25% | Population Healthy Nuclei (%) [12]: 59% | Population Hoechst High Intensity Objects (%) [12]: 5% | Population Membrane Permeable-Phenotype (%) [12]: 56% | Population Mitochondria Different-Phenotype (%) [12]: 96% | Population Mitotic Cells (%) [12]: 46% | Population Normal (%) [12]: 94% | Population Pyknosed Nuclei (%) [12]: 15% | Population Tubulin-Different-Phenotype (%) [12]: 96% | Total Cell Count [12]: 87

NC(=O)Nc1cc(-c2cccc(F)c2)sc1C(=O)N[C@H]1CCCNC1 [AZD-7762]
Population Apoptotic (%) [1]: 25% | Population Fragmented Nuclei (%) [1]: 7% | Population Hoechst High Intensity Objects (%) [1]: 3% | Population Membrane Permeable-Phenotype (%) [1]: 9% | Population Mitochondria Different-Phenotype (%) [1]: 17% | Population Mitotic Cells (%) [1]: 75% | Population Normal (%) [1]: 96% | Population Pyknosed Nuclei (%) [1]: 10% | Total Cell Count [1]: 157 | Population Apoptotic (%) [2]: 0% | Population Fragmented Nuclei (%) [2]: 8% | Population Healthy Nuclei (%) [2]: 81% | Population Hoechst High Intensity Objects (%) [2]: 15% | Population Membrane Permeable-Phenotype (%) [2]: 13% | Population Mitochondria Different-Phenotype (%) [2]: 10% | Population Mitotic Cells (%) [2]: 100% | Population Normal (%) [2]: 84% | Population Pyknosed Nuclei (%) [2]: 9% | Population Tubulin-Different-Phenotype (%) [2]: 26% | Total Cell Count [2]: 110 | Population Apoptotic (%) [3]: 25% and 43% | Population Fragmented Nuclei (%) [3]: 28% | Population Healthy Nuclei (%) [3]: 28% and 20% | Population Hoechst High Intensity Objects (%) [3]: 3% and 12% | Population Membrane Permeable-Phenotype (%) [3]: 19% and 8% | Population Mitochondria Different-Phenotype (%) [3]: 15% and 20% | Population Mitotic Cells (%) [3]: 74% and 56% | Population Normal (%) [3]: 96% and 87% | Population Pyknosed Nuclei (%) [3]: 49% and 50% | Population Tubulin-Different-Phenotype (%) [3]: 17% and 11% | Total Cell Count [3]: 189 and 194 | Population Apoptotic (%) [4]: 46% and 22% | Population Fragmented Nuclei (%) [4]: 22% and 25% | Population Healthy Nuclei (%) [4]: 25% and 32% | Population Hoechst High Intensity Objects (%) [4]: 5% and 11% | Population Membrane Permeable-Phenotype (%) [4]: 21% and 20% | Population Mitotic Cells (%) [4]: 53% and 77% | Population Normal (%) [4]: 94% and 88% | Population Pyknosed Nuclei (%) [4]: 52% and 41% | Total Cell Count [4]: 79 and 84 | Population Apoptotic (%) [5]: 40% | Population Fragmented Nuclei (%) [5]: 15% | Population Healthy Nuclei (%) [5]: 52% | Population Hoechst High Intensity Objects (%) [5]: 6% | Population Membrane Permeable-Phenotype (%) [5]: 16% | Population Mitochondria Different-Phenotype (%) [5]: 21% | Population Mitotic Cells (%) [5]: 60% | Population Normal (%) [5]: 93% | Population Pyknosed Nuclei (%) [5]: 32% | Population Tubulin-Different-Phenotype (%) [5]: 35% | Total Cell Count [5]: 150 | Population Apoptotic (%) [6]: 37% | Population Fragmented Nuclei (%) [6]: 7% | Population Healthy Nuclei (%) [6]: 51% | Population Hoechst High Intensity Objects (%) [6]: 18% | Population Membrane Permeable-Phenotype (%) [6]: 7% | Population Mitotic Cells (%) [6]: 62% | Population Normal (%) [6]: 81% | Population Pyknosed Nuclei (%) [6]: 40% | Population Tubulin-Different-Phenotype (%) [6]: 34% | Total Cell Count [6]: 97 | Population Apoptotic (%) [7]: 81% and 85% | Population Healthy Nuclei (%) [7]: 7% | Population Hoechst High Intensity Objects (%) [7]: 9% and 10% | Population Mitochondria Different-Phenotype (%) [7]: 46% and 78% | Population Mitotic Cells (%) [7]: 18% and 14% | Population Normal (%) [7]: 90% and 89% | Population Pyknosed Nuclei (%) [7]: 47% and 70% | Total Cell Count [7]: 185 and 189 | Population Apoptotic (%) [8]: 92% and 70% | Population Fragmented Nuclei (%) [8]: 16% and 21% | Population Healthy Nuclei (%) [8]: 16% and 18% | Population Hoechst High Intensity Objects (%) [8]: 20% and 11% | Population Membrane Permeable-Phenotype (%) [8]: 100% and 64% | Population Mitochondria Different-Phenotype (%) [8]: 80% and 57% | Population Normal (%) [8]: 80% and 88% | Population Pyknosed Nuclei (%) [8]: 66% and 59% | Population Tubulin-Different-Phenotype (%) [8]: 90% and 64% | Total Cell Count [8]: 75 and 84 | Population Apoptotic (%) [11]: 95% | Population Fragmented Nuclei (%) [11]: 38% | Population Healthy Nuclei (%) [11]: 1% | Population Hoechst High Intensity Objects (%) [11]: 15% | Population Membrane Permeable-Phenotype (%) [11]: 0% | Population Mitochondria Different-Phenotype (%) [11]: 33% | Population Mitotic Cells (%) [11]: 4% | Population Normal (%) [11]: 84% | Population Pyknosed Nuclei (%) [11]: 59% | Population Tubulin-Different-Phenotype (%) [11]: 33% | Total Cell Count [11]: 188 | Population Apoptotic (%) [12]: 100% | Population Fragmented Nuclei (%) [12]: 16% | Population Healthy Nuclei (%) [12]: 44% | Population Hoechst High Intensity Objects (%) [12]: 21% | Population Membrane Permeable-Phenotype (%) [12]: 100% | Population Mitochondria Different-Phenotype (%) [12]: 92% | Population Mitotic Cells (%) [12]: 0% | Population Normal (%) [12]: 78% | Population Pyknosed Nuclei (%) [12]: 38% | Population Tubulin-Different-Phenotype (%) [12]: 96% | Total Cell Count [12]: 75
